pIC50: −log10 of the molar value. The source made the active and inactive calls. The rule behind the calls is not given here.

For experiment [1], the system named is Spinacia oleracea. The experiment is described as follows: (§1) Inhibition of photosynthetic phosphorylation from water to methyl viologen in spinach leaves chloroplast. The class given is functional. Summed up:
(§2)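 Isolated spinach chloroplasts (20 μg Chl/mL) osmotically ruptured in 100 mM sorbitol, 10 mM KCl, 5 mM MgCl₂, 0.001 M Na⁺-tricine, with 1 mM ADP, 3 mM Pi and 0.05 mM MV. ATP formed was calculated from light-driven alkalization, back-titrated with HCl. I50 read from concentration-response plots; average of three replicates.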

For experiment [2], the system named is Spinacia oleracea. The experiment is described as follows: Effect on uncoupled photosystem 2 in spinach chloroplast assessed as inhibition of electron transport rate of water to 2,6-dicholorophenol indophenol at 50 uM relative to control. Details: scale not given: the % may be the effect or the level left. The procedure, abridged:
(§3)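 Uncoupled PSII water→DCPIP followed as DCPIP-supported O₂ evolution, measured polarographically. Basal medium used 300 μM K₃[Fe(CN)₆] in place of MV, with 1 μM DBMIB, 50 μM DCPIP and 6 mM NH₄Cl. Run at 20 °C; % of control; average of three replicates.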

The test system of experiment [3] is Spinacia oleracea. Description: Effect on uncoupled photosystem 1 in spinach chloroplast assessed as inhibition of electron transport rate of 2,6-dichlorophenol indophenol to methyl viologen at 300 uM relative to control. Details: scale not given: the % may be the effect or the level left. Summed up: (§4)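 Uncoupled PSI flow measured polarographically in 3 mL basal uncoupled medium. Donor was 100 μM DCPIP reduced by 300 μM sodium ascorbate, with 10 μM DCMU to block PSII, 6 mM NH₄Cl and 0.05 mM MV as acceptor. Run at 20 °C; % of control; average of three replicates.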

For experiment [4], the system named is Spinacia oleracea. The experiment is described as follows: Effect on uncoupled photosystem 2 in spinach chloroplast assessed as inhibition of electron transport rate of water to 2,6-dicholorophenol indophenol at 200 uM relative to control. Details: scale not given: the % may be the effect or the level left. Summed up:
as §3

The test system of experiment [5] is Spinacia oleracea. Description: Effect on uncoupled photosystem 1 in spinach chloroplast assessed as inhibition of electron transport rate of 2,6-dichlorophenol indophenol to methyl viologen at 100 uM relative to control. Details: scale not given: the % may be the effect or the level left. Summed up: as §4
Experiment [6] concerns Spinacia oleracea. Description: Inhibition of light activated thylakoid membrane bound Mg+ATPase activity in spinach leaves at 200 uM relative to control. As to conditions: values are per cent of control. Summed up: (§5)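 Thylakoid membrane-bound Mg²⁺-ATPase measured during ATP hydrolysis. Released inorganic phosphate determined colorimetrically.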
Experiment [7] deals with Spinacia oleracea. The experiment is described as follows: Effect on photosystem 2 interaction site in spinach thylakoid membrane assessed as chlorophil-a fluorescence parameter at 150 uM. The class given is cell membranes. Summed up:
(§6)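 Freshly lysed spinach chloroplasts (20 μg Chl mL⁻¹) in the basal noncyclic electron transport medium were incubated with the compound for 5 min in the dark at room temperature. Rapid polyphasic Chl a fluorescence of PSII was then recorded at room temperature using a 2 s saturating pulse (2500 μmol […] s⁻¹, 650 nm LEDs). F0, Fm, Fv/Fm and area were read.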

Experiment [8] concerns Spinacia oleracea. The experiment is described as follows: Effect on photosystem 2 interaction site in spinach thylakoid membrane assessed as chlorophil-a fluorescence parameter at 300 uM. It is filed as cell membranes. Summed up:
as §6

Experiment [9] concerns Spinacia oleracea. The experiment is described as follows: Effect on ATP synthesis in spinach leaves chloroplast assessed as blockade of basal electron transport at 300 uM. The class given is functional. The procedure, abridged:
(§7)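 Spinach chloroplasts at 20 μg chlorophyll/mL, illuminated 1 min in basal electron transport medium (3 mL) with 0.05 mM MV as electron acceptor. Run at 20 °C with a chloroplast-only blank. Rates are in μequiv e⁻ h⁻¹ mg⁻¹ Chl; 100% is the control activity.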

Experiment [10] deals with Spinacia oleracea. Description: Effect on ATP synthesis in spinach leaves chloroplast assessed as blockade of basal electron transport at 50 uM. The class given is functional. Summed up:
as §7

In experiment [11] the test system is Spinacia oleracea. The experiment is described as follows: Effect on photosystem 2 interaction site in spinach thylakoid membrane assessed as chlorophil-a fluorescence parameter at 600 uM. It is filed as cell membranes. Summed up: as §6
For experiment [12], the system named is Spinacia oleracea. The experiment is described as follows: Effect on ATP synthesis in spinach leaves chloroplast assessed as blockade of uncoupled electron transport at 50 uM. It is filed as functional. The procedure, abridged: (§8)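 Uncoupled electron transport measured in basal medium with 6 mM NH₄Cl as uncoupler. Actinic light came from a projector lamp through a 5 cm 1% CuSO₄ filter for 2 min. Chloroplasts at 20 μg Chl/mL, 20 °C, blank with chloroplasts alone. Activity given as % of control.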

For experiment [13], the system named is Spinacia oleracea. The experiment is described as follows: Effect on uncoupled photosystem 2 in spinach chloroplast assessed as inhibition of electron transport rate of water to sodium silicomolybdate at 100 uM relative to control. Details: scale not given: the % may be the effect or the level left. Summed up:
(§9)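 PSII water→silicomolybdate measured in the uncoupled electron flow mixture without MV, plus 200 μM SiMo and 10 μM DCMU. Run at 20 °C with a chloroplast-only blank. Activity given as % of control; average of three replicates.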

The test system of experiment [14] is Spinacia oleracea. Description: Effect on uncoupled photosystem 2 in spinach chloroplast assessed as inhibition of electron transport rate of water to sodium silicomolybdate at 300 uM relative to control. Details: scale not given: the % may be the effect or the level left. Summed up: as §9
The test system of experiment [15] is Spinacia oleracea. The experiment is described as follows: Effect on ATP synthesis in spinach leaves chloroplast assessed as blockade of phosphorylating electron transport at 300 uM. The class given is functional. The procedure, abridged: (§10)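 Photophosphorylating noncyclic electron transport run as the basal assay (chloroplasts 20 μg Chl/mL, 1 min light, MV acceptor) with 1 mM ADP and 3 mM Pi added. Temperature 20 °C with a chloroplast-only blank. Activity expressed as % of control.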

For experiment [16], the system named is Spinacia oleracea. Description: Effect on ATP synthesis in spinach leaves chloroplast assessed as blockade of phosphorylating electron transport at 50 uM. It is filed as functional. The procedure, abridged: as §10
Experiment [17] concerns Spinacia oleracea. The experiment is described as follows: Effect on uncoupled photosystem 2 in spinach chloroplast assessed as inhibition of electron transport rate of water to sodium silicomolybdate at 200 uM relative to control. Details: scale not given: the % may be the effect or the level left. Summed up:
as §9

For experiment [18], the system named is Spinacia oleracea. Description: Effect on uncoupled photosystem 1 in spinach chloroplast assessed as inhibition of electron transport rate of 2,6-dichlorophenol indophenol to methyl viologen at 200 uM relative to control. Details: scale not given: the % may be the effect or the level left. The procedure, abridged:
as §4

The subject of experiment [19] is Spinacia oleracea. The experiment is described as follows: Residual light activated thylakoid membrane bound Mg+ATPase activity in spinach leaves at 300 uM relative to control.
The subject of experiment [20] is Spinacia oleracea. Description: Inhibition of H+ATPase activity in spinach thylakoid membranes at 300 uM. It is filed as cell membranes. The procedure, abridged: as §5
Experiment [21] deals with Spinacia oleracea. Description: Effect on uncoupled photosystem 1 in spinach chloroplast assessed as inhibition of electron transport rate of tetramethyl-p-benzohydroquinone to methyl viologen at 50 uM relative to control. Details: scale not given: the % may be the effect or the level left. The procedure, abridged: (§11)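 Uncoupled PSI flow TMQH₂→MV monitored polarographically at 20 °C in 3 mL basal electron medium. Additions were 100 μM TMQH₂/300 μM ascorbate, 10 μM DCMU and 6 mM NH₄Cl. Blank with chloroplasts alone; values as % of control; average of three replicates.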

The subject of experiment [22] is Spinacia oleracea. Description: Effect on ATP synthesis in spinach leaves chloroplast assessed as blockade of uncoupled electron transport at 300 uM. It is filed as functional. The procedure, abridged: as §8
In experiment [23] the test system is Spinacia oleracea. The experiment is described as follows: Effect on uncoupled photosystem 1 in spinach chloroplast assessed as inhibition of electron transport rate of tetramethyl-p-benzohydroquinone to methyl viologen at 300 uM relative to control. Details: scale not given: the % may be the effect or the level left. Summed up: as §11
Experiment [24] has as its system Spinacia oleracea. Description: Effect on uncoupled photosystem 1 in spinach chloroplast assessed as inhibition of electron transport rate of tetramethyl-p-benzohydroquinone to methyl viologen at 200 uM relative to control. Details: scale not given: the % may be the effect or the level left. The procedure, abridged: as §11
For experiment [25], the system named is Spinacia oleracea. Description: Effect on uncoupled photosystem 2 in spinach chloroplast assessed as inhibition of electron transport rate of water to 2,6-dicholorophenol indophenol at 100 uM relative to control. Details: scale not given: the % may be the effect or the level left. Summed up: as §3
Experiment [26] relates to Spinacia oleracea. The experiment is described as follows: Inhibition of light activated thylakoid membrane bound Mg+ATPase activity in spinach leaves at 100 uM relative to control. As to conditions: values are per cent of control. Summed up:
as §5

For experiment [27], the system named is Spinacia oleracea. Description: Effect on uncoupled photosystem 1 in spinach chloroplast assessed as inhibition of electron transport rate of 2,6-dichlorophenol indophenol to methyl viologen at 50 uM relative to control. Details: scale not given: the % may be the effect or the level left. The procedure, abridged:
as §4

Experiment [28] has as its system Spinacia oleracea. The experiment is described as follows: Effect on uncoupled photosystem 2 in spinach chloroplast assessed as inhibition of electron transport rate of water to sodium silicomolybdate at 50 uM relative to control. Details: scale not given: the % may be the effect or the level left. The procedure, abridged: as §9
The test system of experiment [29] is Spinacia oleracea. Description: Effect on uncoupled photosystem 2 in spinach chloroplast assessed as inhibition of electron transport rate of water to 2,6-dicholorophenol indophenol at 300 uM relative to control. Details: scale not given: the % may be the effect or the level left. The procedure, abridged: as §3
A short description of experiment [30]: as §1. As to conditions: read-out: I50. The class given is functional, Spinacia oleracea. The procedure, abridged: as §2
The subject of experiment [31] is Spinacia oleracea. Description: Effect on uncoupled photosystem 1 in spinach chloroplast assessed as inhibition of electron transport rate of tetramethyl-p-benzohydroquinone to methyl viologen at 100 uM relative to control. Details: scale not given: the % may be the effect or the level left. The procedure, abridged:
as §11

Experiment [32] has as its system Spinacia oleracea. The experiment is described as follows: Effect on photosystem 2 interaction site in spinach thylakoid membrane assessed as chlorophil-a fluorescence parameter at 10 uM. The class given is cell membranes.

In the case of `CC(=O)O[C@H]1CC[C@](C)(O)[C@]23OC(C)(C)[C@H]([C@H](OC(=O)/C=C/c4ccccc4)[C@H](OC(=O)c4ccccc4)[C@]12C)[C@H]3OC(C)=O`, in experiment [1], the result was inactive.
Usually inhibition stands for the relative decrease from the control value, in per cent. For `CC(=O)O[C@H]1CC[C@](C)(O)[C@]23OC(C)(C)[C@H]([C@H](OC(=O)/C=C/c4ccccc4)[C@H](OC(=O)c4ccccc4)[C@]12C)[C@H]3O`, the Activity in [2] was 93%; in [3], 100%; in experiment [4], 71%; in experiment [5] it was 100%; in [13], 32%; in [14], 11%. Also, the Activity in [17] turned out to be 21%; in [18], 100%; in experiment [21] it was 115%; in experiment [23], 131%; in experiment [24] it was 120%; in [25], 80%. Also, the Activity is 106% in experiment [27], 32% in [28], 64% in experiment [29] and 129% in [31]. The residual activity in experiment [6] is 89%; in [19] it was 87%; in experiment [26], 91%. Besides, the Flu intensity is 1220 in experiment [7], 1260 in experiment [8] and 875 in experiment [11]. The inhibition in experiment [9] stood at 32%; in [10], 83%; in experiment [12], 26%; in experiment [15], 68%; in experiment [16], 79%; in experiment [20], 13%. Moreover, the inhibition in experiment [22] amounted to 52%. In experiment [30], the pIC50 was 4.60.
In the case of `CN(C)C(=O)Nc1ccc(Cl)c(Cl)c1`, the Flu intensity in experiment [32] worked out at 1200.
For the compound `CC(=O)O[C@H]1CC[C@@H](C)[C@]23OC(C)(C)[C@H]([C@H](OC(=O)/C=C/c4ccccc4)[C@H](OC(=O)c4ccccc4)[C@]12C)[C@H]3O`, in experiment [30], the pIC50 was 4.36.
